Data published in ChEMBL document CHEMBL1799922, “Synthesis and antimycobacterial activity of prodrugs of indeno[2,1-c]quinoline derivatives” (Eur J Med Chem, 2011).
≈ marks a conversion by molar mass, not a printed value.

tested on: Mycobacterium tuberculosis; experiment: Antimicrobial activity against Mycobacterium tuberculosis H37Rv ATCC 27294 after 16 to 24 hrs by microplate alamar blue assay; type: functional; settings: not given; call rule not given here
Outline: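 M. tuberculosis H37Rv inoculum 2×10^5 cfu/mL (100 µL) added to twofold dilutions in Middlebrook 7H12 medium; final test range 128 µM to 0.5 µM from 12.8 mM DMSO stocks. Incubated 37 °C; day 7 Tween 80 plus Alamar Blue added, further 16-24 h at 37 °C. Fluorescence ex 530/em 590 nm; MIC = lowest concentration giving >90% fluorescence reduction versus replicate bacteria-only controls. Rifampin, isoniazid controls.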

| SMILES | MIC [µg/mL] |
| --- | --- |
| CC(C)(C)OC(=O)N1CCC[C@H]1C(=O)O/N=C1\c2ccccc2-c2c1c(N1CCN(c3ccccn3)CC1)nc1ccc(Br)cc21 | 1.53 (≈ 2.24 µM) |
| CCCCCCCC(=O)OC1(C)c2ccccc2-c2c1c(-n1ccnc1)nc1ccc(Br)cc21 (stereo not given) | 3.42 (≈ 6.6 µM) |
| CC1(OC(=O)CC(F)(F)F)c2ccccc2-c2c1c(-n1ccnc1)nc1ccc(Br)cc21 (stereo not given) | 0.5 (≈ 0.995 µM) |
| CCCCC(=O)OC1(C)c2ccccc2-c2c1c(-n1ccnc1)nc1ccc(Br)cc21 (stereo not given) | 1.53 (≈ 3.21 µM) |
| CCCCCC(=O)O/N=C1\c2ccccc2-c2c1c(N1CCN(c3ccccn3)CC1)nc1ccc(Br)cc21 | 3.16 (≈ 5.41 µM) |

tested on: not listed separately; experiment: Cytotoxicity against human U937 cells assessed as cell viability at 1.25 ug/ml after 72 hrs by MTT assay; type: cell-based, U-937; settings: read-out: Activity
Outline: (§1)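 U937 human monocytic cells plated at 1 × 10^5 cells/mL and allowed to adhere for 1 h at 37 °C in 5% CO2. Non-adherent cells were washed off with RPMI 1640. Adherent cells were exposed to compound in triplicate, with medium alone as the live control and 3% Tween 20 as the dead control. MTT (5 mg/mL in PBS) was then added for 3 h at 37 °C. Formazan was dissolved in 0.4 M HCl/isopropanol and absorbance read at 600 nm. Results are expressed as % cell viability.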

| SMILES | viability at 72 h, 1.25 ug/ml [%] |
| --- | --- |
| CC(C)(C)OC(=O)N1CCC[C@H]1C(=O)O/N=C1\c2ccccc2-c2c1c(N1CCN(c3ccccn3)CC1)nc1ccc(Br)cc21 | 86 |
| CCCCCCCC(=O)OC1(C)c2ccccc2-c2c1c(-n1ccnc1)nc1ccc(Br)cc21 (stereo not given) | 87 |
| CC1(OC(=O)CC(F)(F)F)c2ccccc2-c2c1c(-n1ccnc1)nc1ccc(Br)cc21 (stereo not given) | 92 |
| CCCCC(=O)OC1(C)c2ccccc2-c2c1c(-n1ccnc1)nc1ccc(Br)cc21 (stereo not given) | 91 |
| CCCCCC(=O)O/N=C1\c2ccccc2-c2c1c(N1CCN(c3ccccn3)CC1)nc1ccc(Br)cc21 | 96 |

tested on: not listed separately; experiment: Cytotoxicity against human U937 cells assessed as cell viability at 5 ug/ml after 72 hrs by MTT assay; type: cell-based, U-937; settings: read-out: Activity; outline: as §1

| SMILES | viability at 72 h, 5 ug/ml [%] |
| --- | --- |
| CC(C)(C)OC(=O)N1CCC[C@H]1C(=O)O/N=C1\c2ccccc2-c2c1c(N1CCN(c3ccccn3)CC1)nc1ccc(Br)cc21 | 75 |
| CCCCCCCC(=O)OC1(C)c2ccccc2-c2c1c(-n1ccnc1)nc1ccc(Br)cc21 (stereo not given) | 72 |
| CC1(OC(=O)CC(F)(F)F)c2ccccc2-c2c1c(-n1ccnc1)nc1ccc(Br)cc21 (stereo not given) | 80 |
| CCCCC(=O)OC1(C)c2ccccc2-c2c1c(-n1ccnc1)nc1ccc(Br)cc21 (stereo not given) | 75 |
| CCCCCC(=O)O/N=C1\c2ccccc2-c2c1c(N1CCN(c3ccccn3)CC1)nc1ccc(Br)cc21 | 86 |

tested on: not listed separately; experiment: Cytotoxicity against human U937 cells assessed as cell viability at 10 ug/ml after 72 hrs by MTT assay; type: cell-based, U-937; settings: read-out: Activity; outline: as §1

| SMILES | viability at 72 h, 10 ug/ml [%] |
| --- | --- |
| CC(C)(C)OC(=O)N1CCC[C@H]1C(=O)O/N=C1\c2ccccc2-c2c1c(N1CCN(c3ccccn3)CC1)nc1ccc(Br)cc21 | 61 |
| CCCCCCCC(=O)OC1(C)c2ccccc2-c2c1c(-n1ccnc1)nc1ccc(Br)cc21 (stereo not given) | 52 |
| CC1(OC(=O)CC(F)(F)F)c2ccccc2-c2c1c(-n1ccnc1)nc1ccc(Br)cc21 (stereo not given) | 62 |
| CCCCC(=O)OC1(C)c2ccccc2-c2c1c(-n1ccnc1)nc1ccc(Br)cc21 (stereo not given) | 48 |
| CCCCCC(=O)O/N=C1\c2ccccc2-c2c1c(N1CCN(c3ccccn3)CC1)nc1ccc(Br)cc21 | 85 |

tested on: not listed separately; experiment: Cytotoxicity against human U937 cells assessed as cell viability at 20 ug/ml after 72 hrs by MTT assay; type: cell-based, U-937; settings: read-out: Activity; outline: as §1

| SMILES | viability at 72 h, 20 ug/ml [%] |
| --- | --- |
| CC(C)(C)OC(=O)N1CCC[C@H]1C(=O)O/N=C1\c2ccccc2-c2c1c(N1CCN(c3ccccn3)CC1)nc1ccc(Br)cc21 | 69 |
| CCCCCCCC(=O)OC1(C)c2ccccc2-c2c1c(-n1ccnc1)nc1ccc(Br)cc21 (stereo not given) | 17 |
| CC1(OC(=O)CC(F)(F)F)c2ccccc2-c2c1c(-n1ccnc1)nc1ccc(Br)cc21 (stereo not given) | 26 |
| CCCCC(=O)OC1(C)c2ccccc2-c2c1c(-n1ccnc1)nc1ccc(Br)cc21 (stereo not given) | 4 |
| CCCCCC(=O)O/N=C1\c2ccccc2-c2c1c(N1CCN(c3ccccn3)CC1)nc1ccc(Br)cc21 | 87 |

tested on: Serum; experiment: Stability of the compound in 80% human blood serum assessed as hydrolysis to 2-bromo-6-(1H-imidazol-1-yl)-7H-indeno[2,1-c]quinolin-7-one oxime at 1 mg after 24 hrs at 37 degC by LC-MS analysis; type: ADME, cell-free; parameters: scale not given: the % may be the effect or the level left; settings: not given
Outline: (§2)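 Enzymatic hydrolysis: 1 mg prodrug dissolved in 1 mL ethanol, then 200 µL preheated human blood serum diluted to 80% with 0.16 M phosphate buffer (pH 7.4) was added. Samples were kept at 37 °C (24 h) and centrifuged 10 min at 10,000 rpm. Remaining prodrug in the supernatant was monitored by TLC and LC-MS. t1/2 is the time to 50% hydrolysis.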

| SMILES | Activity |
| --- | --- |
| CC(C)(C)OC(=O)N1CCC[C@H]1C(=O)O/N=C1\c2ccccc2-c2c1c(N1CCN(c3ccccn3)CC1)nc1ccc(Br)cc21 | 13% |
| CCCCCCCC(=O)OC1(C)c2ccccc2-c2c1c(-n1ccnc1)nc1ccc(Br)cc21 (stereo not given) | Not Active |
| CCCCC(=O)OC1(C)c2ccccc2-c2c1c(-n1ccnc1)nc1ccc(Br)cc21 (stereo not given) | Not Active |
| CCCCCC(=O)O/N=C1\c2ccccc2-c2c1c(N1CCN(c3ccccn3)CC1)nc1ccc(Br)cc21 | 5% |

tested on: not listed separately; experiment: Stability of the compound in 10% aqueous ammonia buffer at pH 8 assessed as hydrolysis to 2-bromo-6-(1H-imidazol-1-yl)-7H-indeno[2,1-c]quinolin-7-one oxime at 1 mg at 37 degC by LC-MS analysis; type: physicochemical; parameters: scale not given: the % may be the effect or the level left; settings: not given
Outline: (§3)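 Chemical hydrolysis: 1 mg prodrug dissolved in 1 mL of 10% aqueous ammonia in methanol (pH 8) and held in a thermostatted water bath at 37 °C, up to 24 h. Conversion to the parent oxime was followed by TLC and LC-MS. t1/2 is the time to 50% hydrolysis.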

| SMILES | Activity [%] |
| --- | --- |
| CC(C)(C)OC(=O)N1CCC[C@H]1C(=O)O/N=C1\c2ccccc2-c2c1c(N1CCN(c3ccccn3)CC1)nc1ccc(Br)cc21 | 95 |
| CCCCCCCC(=O)OC1(C)c2ccccc2-c2c1c(-n1ccnc1)nc1ccc(Br)cc21 (stereo not given) | 90 |
| CC1(OC(=O)CC(F)(F)F)c2ccccc2-c2c1c(-n1ccnc1)nc1ccc(Br)cc21 (stereo not given) | 96 |
| CCCCC(=O)OC1(C)c2ccccc2-c2c1c(-n1ccnc1)nc1ccc(Br)cc21 (stereo not given) | 90 |
| CCCCCC(=O)O/N=C1\c2ccccc2-c2c1c(N1CCN(c3ccccn3)CC1)nc1ccc(Br)cc21 | 95 |

tested on: not listed separately; experiment: Half life in human blood serum by LC-MS analysis; type: ADME, cell-free, Plasma; settings: not given; outline: as §2

| SMILES | half-life [days] |
| --- | --- |
| CC1(OC(=O)CC(F)(F)F)c2ccccc2-c2c1c(-n1ccnc1)nc1ccc(Br)cc21 (stereo not given) | 20 |

tested on: not listed separately; experiment: Half life in 10% aqueous ammonia buffer at pH 8 assessed as hydrolysis to 2-bromo-6-(1H-imidazol-1-yl)-7H-indeno[2,1-c]quinolin-7-one oxime at 37 degC by LC-MS analysis; type: physicochemical; settings: not given; outline: as §3

| SMILES | half-life [days] |
| --- | --- |
| CC(C)(C)OC(=O)N1CCC[C@H]1C(=O)O/N=C1\c2ccccc2-c2c1c(N1CCN(c3ccccn3)CC1)nc1ccc(Br)cc21 | 1 |
| CCCCCCCC(=O)OC1(C)c2ccccc2-c2c1c(-n1ccnc1)nc1ccc(Br)cc21 (stereo not given) | 11 |
| CC1(OC(=O)CC(F)(F)F)c2ccccc2-c2c1c(-n1ccnc1)nc1ccc(Br)cc21 (stereo not given) | 1 |
| CCCCC(=O)OC1(C)c2ccccc2-c2c1c(-n1ccnc1)nc1ccc(Br)cc21 (stereo not given) | 12 |
| CCCCCC(=O)O/N=C1\c2ccccc2-c2c1c(N1CCN(c3ccccn3)CC1)nc1ccc(Br)cc21 | 24 |

tested on: not listed separately; experiment: Octanol-water partition coefficient, log P of the compound at pH 7.4 at room temperature by UV spectrophotometric analysis; type: physicochemical; settings: not given
Outline: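 Shake-flask method at room temperature: 1-octanol and phosphate buffer (pH 7.4) were pre-saturated by shaking for 24 h. Compound at 10^-4 M in equal volumes of both phases was shaken vigorously for 1 h, left to stand 15 min, then centrifuged 10 min at 10,000 rpm. UV absorbance of each phase was read at 280 nm against blanks, and P was taken as the octanol/water absorbance ratio.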

| SMILES | logD |
| --- | --- |
| CC(C)(C)OC(=O)N1CCC[C@H]1C(=O)O/N=C1\c2ccccc2-c2c1c(N1CCN(c3ccccn3)CC1)nc1ccc(Br)cc21 | 2.3 |
| CCCCCCCC(=O)OC1(C)c2ccccc2-c2c1c(-n1ccnc1)nc1ccc(Br)cc21 (stereo not given) | 1.8 |
| CC1(OC(=O)CC(F)(F)F)c2ccccc2-c2c1c(-n1ccnc1)nc1ccc(Br)cc21 (stereo not given) | 1.8 |
| CCCCC(=O)OC1(C)c2ccccc2-c2c1c(-n1ccnc1)nc1ccc(Br)cc21 (stereo not given) | 1.7 |
| CCCCCC(=O)O/N=C1\c2ccccc2-c2c1c(N1CCN(c3ccccn3)CC1)nc1ccc(Br)cc21 | 2.1 |

tested on: not listed separately; experiment: Selectivity index, ratio CC50 for human U937 cells to MIC for Mycobacterium tuberculosis H37Rv ATCC 27294; type: functional, U-937; settings: not given

| SMILES | Selectivity Index |
| --- | --- |
| CC(C)(C)OC(=O)N1CCC[C@H]1C(=O)O/N=C1\c2ccccc2-c2c1c(N1CCN(c3ccccn3)CC1)nc1ccc(Br)cc21 | >26 |
| CCCCCCCC(=O)OC1(C)c2ccccc2-c2c1c(-n1ccnc1)nc1ccc(Br)cc21 (stereo not given) | 2.5 |
| CC1(OC(=O)CC(F)(F)F)c2ccccc2-c2c1c(-n1ccnc1)nc1ccc(Br)cc21 (stereo not given) | 22.4 |
| CCCCC(=O)OC1(C)c2ccccc2-c2c1c(-n1ccnc1)nc1ccc(Br)cc21 (stereo not given) | 5.6 |
| CCCCCC(=O)O/N=C1\c2ccccc2-c2c1c(N1CCN(c3ccccn3)CC1)nc1ccc(Br)cc21 | >13 |
